Assays:
Format in all cases: functional
Mus musculus [1] = test: Compound was tested for antidepressant activity against reserpine induced ptosis in mice after intraperitoneal administration.; value ranges from 2.2-2.4; details: ip
Method in brief: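 Female CD1 mice (18-22 g) received the drug in distilled water/gum tragacanth ip at multiple doses (7-20 mice/dose), given together with reserpine (2 mg/kg iv). One hour later, palpebral ptosis (half or more of the lid closed) was scored all-or-none. Screening dose was at most 50% of the seizure threshold dose.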

Mus musculus [2] = test: Serotonergic activity was determined by measuring the potentiation of 5-hydroxytryptophan in mice upon ip administration
Method in brief: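 Drug was injected ip in distilled water/gum tragacanth to female CD1 mice (18-22 g) at multiple doses (7-20 mice/dose), 30 min before a threshold dose of L-5-HTP (200 mg/kg ip). Mice were held singly in small cages, and tremor was scored all-or-none over the 20 min after L-5-HTP.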

Mus musculus [3] = test: Ability to modify turning behavior of mice after intraperitoneal administration; details: ip, read-out: MED
Method in brief: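 Female CD1 mice (25-30 g) were lesioned by stereotaxic injection of 6-OHDA (10 μg in 1 μL saline with 1 mg/mL ascorbic acid) into the right striatum under pentobarbitone (60 mg/kg ip). Seven days later, drug in distilled water/gum tragacanth was given ip at multiple doses (7-20 mice/dose). Ipsilateral turns were counted for 2 min starting 30 min post-dose.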

CN(C)CCCN1c2ccccc2CCc2ccccc21 [IMIPRAMINE]
ED50 (Mus musculus [1]): 2.3 mg/kg
ED50 (Mus musculus [2]): > 30 mg/kg
minimal effective dose (Mus musculus [3]): > 20 mg/kg

From ChEMBL document CHEMBL1124408, “3-aminopyridazine derivatives with atypical antidepressant, serotonergic, and dopaminergic activities” (J Med Chem, 1989)
